Source: PMC2886590 (Journal of molecular biology, 2010)

Molecular target: MLL PHD3 finger (Homo sapiens, UniProt Q03164)
Assay: NMR titration of histone peptides
Assay type: binding
Details: 0.2 mM 15N-labeled PHD3, 12-mer histone tail peptide, 298K
Outline: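 PHD3 finger (residues 1565-1627, wild type or mutant) was expressed as a GST fusion in E. coli BL21(DE3) pLysS grown in 15NH4Cl minimal medium. It was affinity-purified, GST-cleaved, size-exclusion purified and held in 25 mM d11-Tris pH 6.8, 150 mM KCl, 10 mM deuterated DTT and 7% 2H2O. 12-mer histone tail peptides were added stepwise to 0.2 mM protein, and normalized chemical shift changes were tracked in 1H,15N HSQC spectra.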

MLL PHD3 finger, sequence (Q03164 1565-1627): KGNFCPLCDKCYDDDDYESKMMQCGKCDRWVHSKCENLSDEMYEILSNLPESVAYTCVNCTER

exchange regime on NMR time scale: intermediate-to-fast exchange regime
Substance: H3K4me3: histone H3 tail peptide trimethylated at lysine 4 (biotinylated residues 1-21; 12-mer for NMR)
